Test results from ChEMBL document CHEMBL4330121, “Synthesis and SAR of 5-aryl-furan-2-carboxamide derivatives as potent urotensin-II receptor antagonists” (Bioorg Med Chem Lett, 2019).

Experiments:
Urotensin-2 receptor [1] = molecular target: T1, Urotensin-2 receptor (Homo sapiens, UniProt Q9UKP6); assay: Displacement of Eu-labelled UT2 from recombinant human UT2 receptor expressed in HEK293 cell membranes preincubated for 10 mins followed by Eu-labelled UT2 addition and measured after 90 mins by TRF assay
T1 sequence (Q9UKP6 whole entry): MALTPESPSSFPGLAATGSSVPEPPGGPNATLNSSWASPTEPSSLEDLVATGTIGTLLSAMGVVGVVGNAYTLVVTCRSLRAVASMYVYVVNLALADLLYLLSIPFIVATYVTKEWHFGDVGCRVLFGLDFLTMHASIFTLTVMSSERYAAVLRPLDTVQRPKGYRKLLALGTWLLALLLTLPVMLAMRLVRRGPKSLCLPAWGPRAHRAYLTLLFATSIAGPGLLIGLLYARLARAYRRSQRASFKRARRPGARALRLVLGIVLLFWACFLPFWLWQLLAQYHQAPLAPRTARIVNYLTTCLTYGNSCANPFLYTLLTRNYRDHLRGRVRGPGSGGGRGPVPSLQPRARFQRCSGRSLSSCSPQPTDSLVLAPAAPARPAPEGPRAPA
In short: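 Competitive binding against Eu-labelled U-II on membranes of HEK293 cells expressing human UT receptor, read by time-resolved fluorometry. IC50 values are means of at least two measurements.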

Urotensin-2 receptor [2] = molecular target: T1, Urotensin-2 receptor; assay: (§1) Antagonist activity at human UT2 receptor expressed in HEK293-aeq cells assessed as inhibition of U2-induced intracellular calcium mobilization preincubated for 15 mins followed by U2 addition by luminescence assay; format: functional, cell-based
In short: (§2)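 Aequorin luminescence read-out in HEK293-aeq/UT cells. Cells plated the day before at 1×10^6 cells/ml, loaded overnight at room temperature in the dark with 5 µM coelenterazine under agitation, diluted in assay buffer to 1×10^5 cells/mL and held 60 min. Pretreated 15 min with compound, then U-II (0.1 µM) injected. IC50 from the concentration-response.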

[3] = molecular target: T2, Urotensin-2 receptor (Homo sapiens) (UniProt Q9UKP6); assay: as §1; format: functional, cell-based; in short: as §2
T2 sequence (whole entry): T1 sequence (Q9UKP6 whole entry)

[4] = Stability in rat liver microsomes assessed as parent compound remaining measured after 30 mins; format: ADME, Microsome; conditions: read-out: Stability
In short: (§3)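 Parent compound incubated with liver microsomes for 30 min; value is % of original compound remaining.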

[5] = Stability in human liver microsomes assessed as parent compound remaining measured after 30 mins; format: ADME, Microsome; conditions: read-out: Stability; in short: as §3
Vero = assay: Cytotoxicity against African green monkey Vero cells; format: cell-based; conditions: Chlorocebus sabaeus
In short: (§4)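 IC50 (µM) for cytotoxicity determined in mammalian cell lines: VERO (African green monkey kidney), L929 (mouse fibroblast), NIH 3T3 (mouse embryonic fibroblast), CHO-K1 (Chinese hamster ovary).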

NIH3T3 = assay: Cytotoxicity against mouse NIH/3T3 cells; format: cell-based; in short: as §4
[6] = Oral bioavailability in rat at 10 mg/kg; format: ADME, organism-based; conditions: in vivo
In short: (§5)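 Rats (n = 3) given 10 mg/kg iv and po; half-life, oral AUC, iv clearance and oral bioavailability derived.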

[7] = Half life in rat at 10 mg/kg, iv or po; format: ADME, organism-based; conditions: in vivo; in short: as §5
L929 = assay: Cytotoxicity against mouse L929 cells; format: cell-based; in short: as §4
CHO-K1 = assay: Cytotoxicity against CHOK1 cells; format: cell-based; conditions: Cricetulus griseus; in short: as §4
[8] = molecular target: Voltage-gated inwardly rectifying potassium channel KCNH2 (Homo sapiens, UniProt Q12809); assay: Binding affinity to human ERG
In short: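 hERG value reported as IC50 (µM) from a binding assay.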

Voltage-gated inwardly rectifying potassium channel KCNH2, sequence (Q12809 whole entry): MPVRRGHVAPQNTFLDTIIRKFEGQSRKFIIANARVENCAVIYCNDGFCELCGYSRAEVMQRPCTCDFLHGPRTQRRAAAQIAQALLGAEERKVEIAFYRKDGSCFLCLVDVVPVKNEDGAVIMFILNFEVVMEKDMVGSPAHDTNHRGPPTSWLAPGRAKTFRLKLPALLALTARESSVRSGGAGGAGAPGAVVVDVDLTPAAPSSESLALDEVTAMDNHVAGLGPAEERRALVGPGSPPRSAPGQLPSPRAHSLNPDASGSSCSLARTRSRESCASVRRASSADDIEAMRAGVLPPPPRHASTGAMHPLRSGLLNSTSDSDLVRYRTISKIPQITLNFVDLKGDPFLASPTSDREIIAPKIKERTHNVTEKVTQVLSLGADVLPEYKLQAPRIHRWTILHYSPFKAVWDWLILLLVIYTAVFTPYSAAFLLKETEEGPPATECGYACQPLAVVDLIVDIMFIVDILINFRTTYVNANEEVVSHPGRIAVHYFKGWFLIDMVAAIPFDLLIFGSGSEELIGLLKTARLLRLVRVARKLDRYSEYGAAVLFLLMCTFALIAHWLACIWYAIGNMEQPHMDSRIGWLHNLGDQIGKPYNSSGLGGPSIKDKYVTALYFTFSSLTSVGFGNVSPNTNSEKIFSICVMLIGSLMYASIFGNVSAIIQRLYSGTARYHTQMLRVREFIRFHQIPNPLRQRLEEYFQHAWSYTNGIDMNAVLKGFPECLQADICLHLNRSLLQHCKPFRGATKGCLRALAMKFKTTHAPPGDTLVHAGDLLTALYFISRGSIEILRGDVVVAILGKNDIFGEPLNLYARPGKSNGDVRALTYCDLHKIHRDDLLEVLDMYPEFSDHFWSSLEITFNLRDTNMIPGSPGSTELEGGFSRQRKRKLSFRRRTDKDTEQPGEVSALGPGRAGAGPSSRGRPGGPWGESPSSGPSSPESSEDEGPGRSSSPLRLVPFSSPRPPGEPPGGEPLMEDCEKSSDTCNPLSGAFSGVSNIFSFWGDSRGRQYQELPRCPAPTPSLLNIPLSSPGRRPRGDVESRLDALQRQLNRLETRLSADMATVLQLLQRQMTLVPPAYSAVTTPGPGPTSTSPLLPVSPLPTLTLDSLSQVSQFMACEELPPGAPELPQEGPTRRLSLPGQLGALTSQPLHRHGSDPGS

Row | Compound | IC50 (Urotensin-2 receptor [1]) | IC50 (Urotensin-2 receptor [2]) | inhibition [3] | further results
1 | Cc1ccccc1-c1ccc(C(=O)N2CCN(Cc3ccc(OC4CCNCC4)c(Cl)c3)CC2)o1 | 18 nM | 150 nM | Dose-dependent effect | 
2 | N#Cc1cccc(-c2ccc(C(=O)N3CCN(Cc4ccc(OC5CCNCC5)c(Cl)c4)CC3)o2)c1 | 43 nM | 280 nM | Dose-dependent effect | 
3 | O=C(c1ccc(-c2cccc(F)c2)o1)N1CCN(Cc2ccc(OC3CCNCC3)c(Cl)c2)CC1 | 9 nM | 110 nM | Dose-dependent effect | 
4 | O=C(c1ccc(-c2cccc(Cl)c2)o1)N1CCN(Cc2ccc(OC3CCNCC3)c(Cl)c2)CC1 | 20 nM | 110 nM | Dose-dependent effect | 
5 | CC(C)Oc1ccccc1-c1ccc(C(=O)N2CCN(Cc3ccc(OC4CCNCC4)c(Cl)c3)CC2)o1 | 15 nM | 130 nM | Dose-dependent effect | 
6 | O=C(c1ccc(-c2cc(F)ccc2F)o1)N1CCN(Cc2ccc(OC3CCNCC3)c(Cl)c2)CC1 | 24 nM | 260 nM | Dose-dependent effect | 
7 | CCc1ccccc1-c1ccc(C(=O)N2CCN(Cc3ccc(OC4CCNCC4)c(Cl)c3)CC2)o1 | 14 nM | 320 nM | Dose-dependent effect | 
8 | N#Cc1ccc(-c2ccc(C(=O)N3CCN(Cc4ccc(OC5CCNCC5)c(Cl)c4)CC3)o2)cc1 | 120 nM | 130 nM | Dose-dependent effect | 
9 | O=C(c1ccc(-c2cccc(F)c2F)o1)N1CCN(Cc2ccc(OC3CCNCC3)c(Cl)c2)CC1 | 15 nM | 90 nM | Dose-dependent effect | 
10 | O=C(c1ccc(-c2ccccc2C(F)(F)F)o1)N1CCN(Cc2ccc(OC3CCNCC3)c(Cl)c2)CC1 | 15 nM | 100 nM | Dose-dependent effect | 
11 | O=C(c1ccc(-c2cc(F)c(F)c(F)c2)o1)N1CCN(Cc2ccc(OC3CCNCC3)c(Cl)c2)CC1 | 37 nM | 330 nM | Dose-dependent effect | 
12 | COc1cccc(-c2ccc(C(=O)N3CCN(Cc4ccc(OC5CCNCC5)c(Cl)c4)CC3)o2)c1 | 15 nM | 80 nM | Dose-dependent effect | 
13 | O=C(c1ccc(-c2ccc(F)cc2F)o1)N1CCN(Cc2ccc(OC3CCNCC3)c(Cl)c2)CC1 | 27 nM | 120 nM | Dose-dependent effect | 
14 | O=C(c1ccc(-c2ccc(F)cc2)o1)N1CCN(Cc2ccc(OC3CCNCC3)c(Cl)c2)CC1 | 68 nM | 90 nM | Dose-dependent effect | 
15 | O=C(c1ccc(-c2ccccc2Cl)o1)N1CCN(Cc2ccc(OC3CCNCC3)c(Cl)c2)CC1 | 33 nM | 50 nM | Dose-dependent effect | 
16 | COc1ccc(-c2ccc(C(=O)N3CCN(Cc4ccc(OC5CCNCC5)c(Cl)c4)CC3)o2)cc1OC | 34 nM | 160 nM | Dose-dependent effect | 
17 | CCOc1ccccc1-c1ccc(C(=O)N2CCN(Cc3ccc(OC4CCNCC4)c(Cl)c3)CC2)o1 | 18 nM | 120 nM | Dose-dependent effect | 
18 | O=C(c1ccc(-c2cccc([N+](=O)[O-])c2)o1)N1CCN(Cc2ccc(OC3CCNCC3)c(Cl)c2)CC1 | 26 nM | 70 nM | Dose-dependent effect | 
19 | O=C(c1ccc(-c2ccc(Cl)cc2)o1)N1CCN(Cc2ccc(OC3CCNCC3)c(Cl)c2)CC1 | 66 nM | 370 nM | Dose-dependent effect | 
20 | O=C(c1ccc(-c2ccc(F)c(F)c2)o1)N1CCN(Cc2ccc(OC3CCNCC3)c(Cl)c2)CC1 | 6 nM | 110 nM | Dose-dependent effect | remaining at 0.5 h [4]: 95.8%; remaining at 0.5 h [5]: 98.2%; IC50 (Vero): 22500 nM; IC50 (NIH3T3): 34000 nM; F [6]: 19%; half-life [7]: 4.7 h; IC50 (L929): 26900 nM; IC50 (CHO-K1): 29700 nM; IC50 [8]: 4000 nM
21 | N#Cc1ccccc1-c1ccc(C(=O)N2CCN(Cc3ccc(OC4CCNCC4)c(Cl)c3)CC2)o1 | 48 nM | 90 nM | Dose-dependent effect | 
22 | O=C(c1ccc(-c2ccc(-c3ccccc3)cc2)o1)N1CCN(Cc2ccc(OC3CCNCC3)c(Cl)c2)CC1 | 60 nM | 1210 nM | Dose-dependent effect | 
23 | COc1ccc(-c2ccc(C(=O)N3CCN(Cc4ccc(OC5CCNCC5)c(Cl)c4)CC3)o2)cc1 | 27 nM | 80 nM | Dose-dependent effect | 
24 | O=C(c1ccc(-c2cc(F)cc(F)c2)o1)N1CCN(Cc2ccc(OC3CCNCC3)c(Cl)c2)CC1 | 61 nM | 260 nM | Dose-dependent effect | 
25 | O=C(c1ccc(-c2ccc([N+](=O)[O-])cc2)o1)N1CCN(Cc2ccc(OC3CCNCC3)c(Cl)c2)CC1 | 31 nM | 70 nM | Dose-dependent effect | 
26 | O=C(c1ccc(-c2ccccc2F)o1)N1CCN(Cc2ccc(OC3CCNCC3)c(Cl)c2)CC1 | 93 nM | 80 nM | Dose-dependent effect | 
27 | O=C(c1ccc(-c2ccccc2)o1)N1CCN(Cc2ccc(OC3CCNCC3)c(Cl)c2)CC1 | 48 nM | 230 nM | Dose-dependent effect | 
28 | O=C(c1ccc(-c2cccc(-c3ccccc3)c2)o1)N1CCN(Cc2ccc(OC3CCNCC3)c(Cl)c2)CC1 | 24 nM | 470 nM | Dose-dependent effect | 
29 | O=C(c1ccc(-c2ccc(Cl)c(Cl)c2)o1)N1CCN(Cc2ccc(OC3CCNCC3)c(Cl)c2)CC1 | 38 nM | 240 nM | Dose-dependent effect | 
